Results taken from ChEMBL document CHEMBL3244174, “Synthesis and biological activity of some new furan quaternary salts” (J Med Chem, 1977).
Values after ≈ are worked out from the molar mass of the structure shown.

Experiments:
Trichophyton rubrum = experiment: Antifungal activity against Trichophyton rubrum 252 CSTM assessed as growth inhibition by agar dilution method; type: functional
[1] = test system: Mycobacterium tuberculosis; experiment: Antibacterial activity against Mycobacterium tuberculosis H37Rv assessed as growth inhibition by serial dilution method; type: functional
Outline: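 M. tuberculosis H37Rv maintained on Lowenstein–Jensen medium; tested in Youman's medium by serial dilution.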

Candida albicans = experiment: Antifungal activity against Candida albicans SKF 2270 assessed as growth inhibition by agar dilution method; type: functional
Staphylococcus aureus = experiment: Antibacterial activity against Staphylococcus aureus ATCC 6538 assessed as growth inhibition after 24 hrs by dilution tube method; type: functional; conditions: ATCC 6538, 24 h
Outline: (§1)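 Broth tube dilution in Tryptone Soya Broth, duplicate tubes at each concentration. MIC (μg/ml) was the highest dilution preventing visible growth. Nitrofurantoin run under the same conditions.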

Escherichia coli = experiment: Antibacterial activity against Escherichia coli 114 assessed as growth inhibition after 24 hrs by dilution tube method; type: functional; conditions: Escherichia coli, 114, 24 h; outline: as §1
Klebsiella pneumoniae = experiment: Antibacterial activity against Klebsiella pneumoniae ATCC 10031 assessed as growth inhibition after 24 hrs by dilution tube method; type: functional; conditions: ATCC 10031, 24 h; outline: as §1
Nannizzia gypsea = experiment: Antifungal activity against Microsporum gypseum 153 CSTM assessed as growth inhibition by agar dilution method; type: functional
Histoplasma capsulatum = experiment: Antifungal activity against Histoplasma capsulatum RNSH Hi-70 1/2 assessed as growth inhibition by agar dilution method; type: functional
Salmonella typhi = experiment: Antibacterial activity against Salmonella typhi 115 assessed as growth inhibition after 24 hrs by dilution tube method; type: functional, Salmonella enterica subsp. enterica serovar Typhi; conditions: Salmonella enterica, 115, 24 h
Outline: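 Dilution tube method in Tryptone Soya Broth; MIC (μg/ml) taken as highest dilution preventing visible growth; duplicates at every concentration; nitrofurantoin reference run under same conditions.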

Pseudomonas aeruginosa = experiment: Antibacterial activity against Pseudomonas aeruginosa ATCC 10145 assessed as growth inhibition after 24 hrs by dilution tube method; type: functional; conditions: ATCC 10145, 24 h; outline: as §1
[2] = test system: Agrobacterium tumefaciens; experiment: Antibacterial activity against Agrobacterium tumefaciens NRRL B-36 assessed as growth inhibition after 24 hrs by dilution tube method; type: functional; conditions: NRRL B-36, 24 h; outline: as §1
Enterococcus faecalis = experiment: Antibacterial activity against Streptococcus faecalis ATCC 10541 assessed as growth inhibition after 24 hrs by dilution tube method; type: functional; conditions: ATCC 10541, 24 h; outline: as §1
Cryptococcus neoformans = experiment: Antifungal activity against Cryptococcus neoformans 103 assessed as growth inhibition by agar dilution method; type: functional
Microsporum canis = experiment: Antifungal activity against Microsporum canis VM-200 USPHS assessed as growth inhibition by agar dilution method; type: functional
[3] = test system: Trichophyton mentagrophytes; experiment: Antifungal activity against Trichophyton mentagrophytes A-280 USPHS assessed as growth inhibition by agar dilution method; type: functional

SMILES	MIC (Trichophyton rubrum)	MIC [1]	MIC (Candida albicans)	MIC (Staphylococcus aureus)	MIC (Escherichia coli)	MIC (Klebsiella pneumoniae)	MIC (Nannizzia gypsea)	MIC (Histoplasma capsulatum)	MIC (Salmonella typhi)	MIC (Pseudomonas aeruginosa)	MIC [2]	MIC (Enterococcus faecalis)	MIC (Cryptococcus neoformans)	MIC (Microsporum canis)	MIC [3]
Cc1ccc(C[N+](C)(C)CCOc2c(Br)cc(Br)cc2Br)o1.[Br-]	> 200 µg/mL	25 µg/mL	> 200 µg/mL	50 µg/mL	> 200 µg/mL	50 µg/mL	> 200 µg/mL	> 200 µg/mL	> 200 µg/mL	25 µg/mL	100 µg/mL	50 µg/mL	50 µg/mL	> 200 µg/mL	> 200 µg/mL
C[N+](C)(CCCCCOc1ccc(Cl)cc1)Cc1ccc(Br)o1.[Br-]	> 200 µg/mL	–	> 200 µg/mL	50 µg/mL	> 200 µg/mL	50 µg/mL	> 200 µg/mL	> 200 µg/mL	> 200 µg/mL	25 µg/mL	> 200 µg/mL	100 µg/mL	> 200 µg/mL	100 µg/mL	> 200 µg/mL
C[N+](C)(CCCCCCCCCCOc1c(Br)cc(Br)cc1Br)Cc1ccc(Br)o1.[Br-]	> 200 µg/mL	50 µg/mL	> 200 µg/mL	10 µg/mL	> 200 µg/mL	3 µg/mL	> 200 µg/mL	> 200 µg/mL	> 200 µg/mL	2 µg/mL	7.5 µg/mL	4 µg/mL	4 µg/mL	> 200 µg/mL	> 200 µg/mL
Cc1cc(OCCCCCCCCCC[N+](C)(C)Cc2ccc(Br)o2)c(C(C)C)cc1Cl.[Br-]	> 200 µg/mL	–	> 200 µg/mL	25 µg/mL	> 200 µg/mL	–	> 200 µg/mL	100 µg/mL	> 200 µg/mL	25 µg/mL	> 200 µg/mL	50 µg/mL	100 µg/mL	100 µg/mL	–
C[N+](C)(CCOc1c(Br)cc(Br)cc1Br)Cc1ccc(Br)o1.[Br-]	> 200 µg/mL	–	> 200 µg/mL	25 µg/mL	> 200 µg/mL	25 µg/mL	> 200 µg/mL	100 µg/mL	> 200 µg/mL	25 µg/mL	100 µg/mL	25 µg/mL	50 µg/mL	100 µg/mL	100 µg/mL
C[N+](C)(CCCCCOc1ccccc1Cl)Cc1ccc(Br)o1.[Br-]	> 200 µg/mL	–	> 200 µg/mL	50 µg/mL	> 200 µg/mL	100 µg/mL	> 200 µg/mL	> 200 µg/mL	> 200 µg/mL	50 µg/mL	> 200 µg/mL	> 200 µg/mL	> 200 µg/mL	> 200 µg/mL	> 200 µg/mL
Cc1cc(OCCCCCC[N+](C)(C)Cc2ccc([N+](=O)[O-])o2)c(C(C)C)cc1Cl.[Br-]	200 µg/mL	–	> 200 µg/mL	> 200 µg/mL	> 200 µg/mL	> 200 µg/mL	> 200 µg/mL	> 200 µg/mL	> 200 µg/mL	> 200 µg/mL	> 200 µg/mL	> 200 µg/mL	25 µg/mL	100 µg/mL	> 200 µg/mL
C[N+](C)(CCCCOc1ccccc1Cl)Cc1ccc(Br)o1.[Br-]	> 200 µg/mL	–	> 200 µg/mL	100 µg/mL	> 200 µg/mL	100 µg/mL	> 200 µg/mL	> 200 µg/mL	> 200 µg/mL	100 µg/mL	> 200 µg/mL	> 200 µg/mL	> 200 µg/mL	> 200 µg/mL	> 200 µg/mL
C[N+](C)(CCCCOc1ccccc1Cl)Cc1ccc([N+](=O)[O-])o1.[Br-]	> 200 µg/mL	–	> 200 µg/mL	100 µg/mL	> 200 µg/mL	100 µg/mL	> 200 µg/mL	> 200 µg/mL	> 200 µg/mL	100 µg/mL	> 200 µg/mL	> 200 µg/mL	> 200 µg/mL	> 200 µg/mL	> 200 µg/mL
C[C@@H]1[C@H](O)[C@@H](C)/C=C/C=C/C=C/C=C/C=C/C=C/C=C/[C@H](O[C@@H]2O[C@H](C)[C@@H](O)[C@H](N)[C@@H]2O)C[C@@H]2O[C@](O)(C[C@@H](O)C[C@@H](O)[C@H](O)CC[C@@H](O)C[C@@H](O)CC(=O)O[C@H]1C)C[C@H](O)[C@H]2C(=O)O [AMPHOTERICIN B]	10 µg/mL (≈ 10.8 µM)	–	2.5 µg/mL (≈ 2.71 µM)	–	–	–	10 µg/mL (≈ 10.8 µM)	0.5 µg/mL (≈ 0.541 µM)	–	–	–	–	–	5 µg/mL (≈ 5.41 µM)	10 µg/mL (≈ 10.8 µM)
C[N+](C)(CCCCOc1ccc(Cl)cc1)Cc1ccc(Br)o1.[Br-]	> 200 µg/mL	–	> 200 µg/mL	100 µg/mL	100 µg/mL	100 µg/mL	> 200 µg/mL	> 200 µg/mL	100 µg/mL	50 µg/mL	100 µg/mL	100 µg/mL	> 200 µg/mL	> 200 µg/mL	> 200 µg/mL
Cc1cc(OCCCCCCCCCC[N+](C)(C)Cc2ccc([N+](=O)[O-])o2)c(C(C)C)cc1Cl.Cc1ccc(S(=O)(=O)[O-])cc1	> 200 µg/mL	25 µg/mL	> 200 µg/mL	200 µg/mL	> 200 µg/mL	200 µg/mL	> 200 µg/mL	> 200 µg/mL	> 200 µg/mL	50 µg/mL	–	100 µg/mL	100 µg/mL	> 200 µg/mL	200 µg/mL
O=C1CN(/N=C/c2ccc([N+](=O)[O-])o2)C(=O)N1 [NITROFURANTOIN]	–	–	–	25 µg/mL (≈ 105 µM)	25 µg/mL (≈ 105 µM)	5 µg/mL (≈ 21 µM)	–	–	25 µg/mL (≈ 105 µM)	2.5 µg/mL (≈ 10.5 µM)	25 µg/mL (≈ 105 µM)	100 µg/mL (≈ 420 µM)	–	–	–
C[N+](C)(CCCCCCCCCCOc1c(Br)cc(Br)cc1Br)Cc1ccc([N+](=O)[O-])o1.[Br-]	> 200 µg/mL	7.5 µg/mL	> 200 µg/mL	2 µg/mL	> 200 µg/mL	4 µg/mL	> 200 µg/mL	> 200 µg/mL	> 200 µg/mL	3 µg/mL	10 µg/mL	4 µg/mL	4 µg/mL	> 200 µg/mL	–
C[N+](C)(CCCCOc1ccc(Cl)cc1)Cc1ccc([N+](=O)[O-])o1.[Br-]	> 200 µg/mL	–	> 200 µg/mL	100 µg/mL	> 200 µg/mL	100 µg/mL	> 200 µg/mL	> 200 µg/mL	> 200 µg/mL	100 µg/mL	> 200 µg/mL	> 200 µg/mL	> 200 µg/mL	> 200 µg/mL	> 200 µg/mL
C[N+](C)(CCCCCCCCCCCCOc1c(Br)cc(Br)cc1Br)Cc1ccc([N+](=O)[O-])o1.[Br-]	> 200 µg/mL	100 µg/mL	> 200 µg/mL	200 µg/mL	–	200 µg/mL	–	> 200 µg/mL	> 200 µg/mL	50 µg/mL	> 200 µg/mL	200 µg/mL	200 µg/mL	> 200 µg/mL	> 200 µg/mL
C[N+](C)(CCCCCOc1ccc(Cl)cc1Cl)Cc1ccc(Br)o1.[Br-]	> 200 µg/mL	–	> 200 µg/mL	25 µg/mL	> 200 µg/mL	25 µg/mL	> 200 µg/mL	100 µg/mL	> 200 µg/mL	10 µg/mL	50 µg/mL	50 µg/mL	50 µg/mL	50 µg/mL	> 200 µg/mL
